Assay results published in article PMC3900297 (Biotechnology and applied biochemistry, 2013).
Several values for one entry are separate records, joined by “and”; a condition that tells them apart may be missing. Identical values can stand only once. Like-named read-outs stand apart in the source and are kept apart here.

What was measured:
CYP261C1 (P450-SS9) = target: T1, CYP261C1 (P450-SS9) (Photobacterium profundum, UniProt Q6LGK6); assay: absorbance spectral titration; format: binding; conditions: μM
T1 sequence (Q6LGK6 1-480): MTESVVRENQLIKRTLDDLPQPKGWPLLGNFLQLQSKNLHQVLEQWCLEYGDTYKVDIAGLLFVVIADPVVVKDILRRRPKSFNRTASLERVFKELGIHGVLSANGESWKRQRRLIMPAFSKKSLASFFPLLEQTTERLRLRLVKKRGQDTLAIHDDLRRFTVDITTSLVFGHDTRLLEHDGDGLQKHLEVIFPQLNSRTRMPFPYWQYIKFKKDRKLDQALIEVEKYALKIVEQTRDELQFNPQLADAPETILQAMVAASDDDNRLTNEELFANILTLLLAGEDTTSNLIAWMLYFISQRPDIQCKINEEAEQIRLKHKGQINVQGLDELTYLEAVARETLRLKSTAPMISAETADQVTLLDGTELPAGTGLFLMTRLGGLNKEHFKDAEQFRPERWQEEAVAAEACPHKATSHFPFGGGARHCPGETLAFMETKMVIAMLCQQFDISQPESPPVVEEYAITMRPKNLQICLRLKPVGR
In short: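 Recombinant CYP261C1 expressed in E. coli TOPP3, Ni-NTA purified, then separated into (+) and (−) forms on cation/anion exchange. Fatty-acid titrations tracked by absorbance spectra at 25 °C in 0.1 M Na-Hepes pH 7.4 with 0.5 mM EDTA. Spectral series underwent PCA, with least-squares fitting to high-spin, low-spin and P420 standards. Kd came from the tight-binding (square-root) equation.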

CYP261D1 (P450-PE36) = assay: absorbance spectral titration; format: binding, Moritella sp. PE36; conditions: 0.1 M Na-Hepes pH 7.4, 0.5 mM EDTA, 25 °C, ambient pressure
In short: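 Recombinant His-tagged enzyme was expressed with […] and 0.5 mM IPTG for 48 h at 30 °C, then Ni-NTA purified. (+) and (−) forms were separated on cation-exchange and DEAE resins and dialyzed into Hepes/glycerol/KCl/TCEP. Titration spectra were taken in a stirred, thermostated cell and analysed by PCA/SVD against high-spin, low-spin and P420 standards. Spin-state changes were fitted to the tight-binding (square-root) equation.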

Row | SMILES | Kd (CYP261C1 (P450-SS9); Myristic acid / KD) | Kd (CYP261D1 (P450-PE36); read-out: Myristic acid / KD, (+) conformer) | Kd (CYP261D1 (P450-PE36); read-out: Myristic acid / KD, (−) conformer) | Kd (CYP261C1 (P450-SS9); Arachidonic acid / KD) | Kd (CYP261D1 (P450-PE36); read-out: Arachidonic acid / KD, (+) conformer) | Kd (CYP261D1 (P450-PE36); read-out: Arachidonic acid / KD, (−) conformer)
1 | CCCCCCCCCCCCCC(=O)O [Myristic acid] | 8.1 µM and 3.6 µM | 2.4 ± 0.7 µM | 3 ± 1 µM |  |  | 
2 | CCCCC/C=C\C/C=C\C/C=C\C/C=C\CCCC(=O)O [Arachidonic acid] |  |  |  | 9.7 µM and 10.4 µM | 3.1 ± 0.6 µM | 8.9 ± 2.2 µM
